Source: PubChem BioAssay (several laboratories)
Sampled rows, rich in hits. Any-hit rate of the full collection: about 0.9%.
MT1-MMP act inh: MT1-MMP (human) activation inhibition | GFP/RFP ratio change, % at 20 µM | P50281 | HT1080 RFP-PRO-GFP cells, GFP/RFP ratio fluorescence, overnight; percent of plate control window, DMSO zero | actives 0.061% (n = 360,000);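 active means GFP/RFP ratio change of at least 30% with cell ATP level not reduced by more than half and red fluorescence within 50% of control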
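Material: RFP-PRO-GFP reporter HT1080 cells. Dosing: single-point 20 µM compound, 1% DMSO. Controls: DMSO and RFP-L50D-GFP cell wells. Timing: cells overnight before dosing, compound overnight, 37 °C, 5% CO2. Measure: GFP/RFP fluorescence ratio.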
Tn6 DDE FP: DD(E)-Tn6 binding inhibition, primary FP screen; Fibrin DD(E) TRITC-Tn6 fluorescence polarization displacement; inhibition, % at 8.3 µM; actives 0.21% (n = 370,000); AID 720509;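 active means inhibition above a per-campaign cutoff: mean of compounds within control limits plus 3 SD, cut at about 15% in these data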;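 further: 0% = median of all compound wells on the plate and 100% = blocking peptide control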
Target sequence (P02675 whole entry, looked up): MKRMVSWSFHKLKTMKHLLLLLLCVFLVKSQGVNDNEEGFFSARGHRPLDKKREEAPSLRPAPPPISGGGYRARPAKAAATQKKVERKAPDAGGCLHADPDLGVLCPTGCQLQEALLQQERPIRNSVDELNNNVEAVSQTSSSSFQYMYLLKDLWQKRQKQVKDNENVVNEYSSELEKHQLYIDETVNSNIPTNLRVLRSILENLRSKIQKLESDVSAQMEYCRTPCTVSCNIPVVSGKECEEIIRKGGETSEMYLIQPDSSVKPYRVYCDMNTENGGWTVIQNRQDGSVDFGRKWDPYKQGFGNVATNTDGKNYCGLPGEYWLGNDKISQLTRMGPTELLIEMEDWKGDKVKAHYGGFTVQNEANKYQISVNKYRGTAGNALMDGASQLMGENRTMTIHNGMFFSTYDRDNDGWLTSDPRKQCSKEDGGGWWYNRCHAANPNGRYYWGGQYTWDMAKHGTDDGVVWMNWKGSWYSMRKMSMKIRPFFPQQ
SKN-1 block: inhibitors of C. elegans SKN-1. C. elegans VP596 Pgst-4::GFP/RFP ratio, acrylamide-induced, 24 h. inhibition, % at 21.8 µM. actives 0.49% (n = 360,000);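 active means interference check ratio from 0.5 to 1.5 plus GFP to RFP signal ratio inhibition reaching or exceeding a fixed threshold, cut at about 30% in these data, passing the limit was not always enough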
DDE Tn7 FP inh: DD(E)-Tn7 binding inhibition, primary FP screen; P02675; FP displacement of FITC-Tn7 peptide from fibrin DD(E); 0% = median of compound wells per plate; inhibition, % at 8.3 µM; actives 0.13% (n = 370,000); AID 720508;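 active means inhibition above the mean of compounds falling within the control limits plus 3 SD of them, cut at about 14% in these data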;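 further: 0% = plate median of compound wells and 100% = 10 µM Aha-Tn7 peptide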
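assay system = human clot-derived fibrin DD(E) complex | quantity = Fibrin-DD(E) at 2 µM final | timing = 10 min preincubation, 3 h with tracer, room temperature | signal = fluorescence polarization | measure = percent inhibition | benchmarks = high control wells with 10 µM unlabelled Aha-Tn7 peptide (full inhibition) | replicates = singlicate testing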
DAGLB inh: blocks human DAGLB lipase activity; HEK293T DAGLB membrane lysate, EnzChek fluorogenic substrate; actives 0.059% (n = 340,000); Q8NCG7; inhibition, % at 5.17 µM; AID 504411; in the data active means inhibition above about 34%;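 further: 0% = enzyme with vehicle and 100% = wells lacking enzyme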
PolyA inhibitor: inhibitors of polyadenylation in S. cerevisiae; S. cerevisiae SKY197-pL101 polyadenylation reporter, beta-gal luminescence; efflux-impaired pdr1/pdr3 knockout yeast; score 100 = 6 SD above DMSO; activity score, % at 12 µM; actives 0.02% (n = 300,000); AID 1875;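 active means lowest replicate activity score at least 50, where 100 means six control SD above control mean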;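 further: yeast exposed to compound for 9 h at 30 °C; higher score means more reporter readthrough which indicates perturbed polyadenylation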
Tn7 DDE conf: confirmation of inhibitors of Tn7 binding to human fibrin DD(E); shares compounds with DDE Tn7 FP inh; FP displacement of TRITC-Tn7 peptide from DD(E); 0% set at plate's compound-well median; inhibition, % at 8.3 µM; actives 5% (n = 460);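 active means inhibition above the campaign cutoff, the mean of compounds within control limits plus 3 SD, cut at about 14% in these data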;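 further: 100% = median FP of high control wells holding Aha-Tn7 inhibitor peptide; displacers lower polarization since freed probe rises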
DDE Tn7 FP ctr: counter-screen hit for Tn7 peptide-fibrin DD(E) binding disruption; AID 720633; shares compounds with DDE Tn7 FP inh; actives 3% (n = 460); inhibition, % at 8.3 µM; TRITC-Tn7 probe displacement, fluorescence polarization;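 active means inhibition above the cutoff, the mean of compounds lying between the control bounds plus 3 SD of those compounds, cut at about 17% in these data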;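 further: 0% = median of compound sample wells and 100% = excess unlabeled Aha-Tn7 peptide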
Tn6 DDE ctr: DD(E)-Tn6 binding inhibition, counter-screen. shares compounds with Tn6 DDE FP. Fibrin DD(E), TRITC-Tn6 fluorescence polarization displacement; 0% = median of compound wells, not DMSO. inhibition, % at 8.3 µM. actives 2% (n = 680). AID 720621;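 active means inhibition above the mean of test compounds lying between the control limits plus 3 SD of those, cut at about 14% in these data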;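 further: 0% = median of compound wells and 100% = wells with Aha-Tn7 blocking peptide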
Tn6 DDE conf: confirmation of inhibitors of Tn6 binding to human fibrin DD(E). shares compounds with Tn6 DDE FP. FP displacement of TRITC-Tn6 peptide from DD(E); 0% = per-plate median of test wells. inhibition, % at 8.3 µM. actives 10% (n = 680). AID 720631;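 active means inhibition above the mean of compounds lying within the control limits plus 3 SD, cut at about 16% in these data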;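 further: 100% = high control wells holding a competing inhibitor peptide at 10 µM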
Active calls of the source: *; . = not tested or not shown; + = active, no number.

SMILES	MT1-MMP act inh	Tn6 DDE FP	SKN-1 block	DDE Tn7 FP inh	DAGLB inh	PolyA inhibitor	Tn6 DDE ctr	Tn6 DDE conf	others
Cc1ccc(/C=C2\C(=O)NC(=S)N(c3ccccc3F)C2=O)s1	23	20*	20	2	7	.	-5	-29
O=C(CN1C(=O)[C@@H](Cc2ccccc2)N=C(c2ccccc2)c2ccccc21)NC1CCCCC1	.	-2	.	-5	.	.	.	.
N=c1c2c(-c3ccccc3)c(-c3ccccc3)n(Cc3ccccc3)c2ncn1C1CCC(O)CC1 (stereo not drawn)	.	-5	.	-9	.	.	.	.
CCC(C#N)(CC)P(=S)(c1ccccc1)c1ccccc1	-7	16*	21	6	-11	14	0	-1
COC1C(C)OC(OC2CC(C)(O)Cc3cc4c(c(O)c32)C(=O)c2c(O)cc3c(c2C4=O)OC2OC3(C)C(O)C(N(C)C)C2O)C(OC)C1(C)OC (stereo not drawn)	-32	88*	58	14*	-89	.	-19	54*	Tn7 DDE conf=-19;DDE Tn7 FP ctr=54*
C[C@]12CCC3C(CC[C@H]4C[C@@H](O)CC[C@]34C)C1CC[C@@]2(O)C(F)(F)F (stereo partly drawn)	10	16*	13	3	.	.	4	4
Cc1ccc(/C=C2\C(=O)NC(=O)N(CC3CCCO3)C2=O)s1 (stereo not drawn)	3	2	-6	-2	5	1	.	.
O=C(CNC(=O)OCc1ccccc1)NC(Cc1ccccc1)P(=O)(Oc1ccccc1)Oc1ccccc1 (stereo not drawn)	.	-1	.	-2	.	.	.	.
COc1ccccc1-n1c(-c2ccccc2Cl)nc2ccccc2c1=O	-7	-1	9	16*	0	3	.	.	Tn7 DDE conf=7;DDE Tn7 FP ctr=8
CCOC(=O)C1CCCN(c2ccc([N+](=O)[O-])c3nonc23)C1 (stereo not drawn)	-37	+	77	20*	-110	-7	-13	93*	Tn7 DDE conf=-13;DDE Tn7 FP ctr=93*
CC(O)C1C=CC=CC(=O)OC2CC3OC4C5OC5(C)CCC4(COC(=O)C4OC4(C)C(O)CO1)C2(C)C31CO1 (stereo not drawn)	-38	-1	16	1	1	.	.	.
Cc1ccccc1N1C(=O)NC(=O)/C(=C\c2ccc3c(c2)CCCN3Cc2ccccc2)C1=O	-4	-3	14	-4	3	-21	.	.
CN(C)c1ccc(/C=C/c2cc[n+](C)c3ccccc23)cc1	92	30*	91	-4	12	.	8	11
COc1ccccc1-n1c(-c2ccoc2)nc2ccccc2c1=O	6	-3	8	4	-1	.	.	.
ClCCN(CCCl)c1ccc(C=NNc2ncccn2)cc1	5	5	12	2	1	.	.	.
